Data: ChEMBL document CHEMBL3779764, “Identification and Structure-Activity Relationships of Diarylhydrazides as Novel Potent and Selective Human Enterovirus Inhibitors” (J Med Chem, 2016)
Blank lines part the entries; values can stand above or below the compound they belong to. Active and inactive are the calls of the source. The rule behind the calls is not given here.

Legend:
Enterovirus A71 [1] = experiment: Antiviral activity against Human enterovirus 71 infected in monkey African green Vero cells by MTS-based CPE reduction assay; assay type: functional, organism-based; conditions: Enterovirus A, Vero; read-out: EC50
In short: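 Vero cells (5 × 10^5) seeded, then given serial compound dilutions plus 100 TCID50 EV71. Incubated at 37 °C for 24-36 h until complete CPE in the virus-infected, compound-free control. Viability read by MTS/PMS at 498 nm. EC50 is the concentration inhibiting virus-induced CPE by 50%. At least three repeats.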

RD [2] = experiment: Cytotoxicity against human RD cells assessed as reduction in cell viability after 24 to 36 hrs by MTS-based CPE reduction assay; assay type: functional
In short: (§1)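 Noninfected Vero or RD cells exposed to serial compound dilutions under the CPE-assay conditions (37 °C, 24-36 h). Viability measured by MTS/PMS absorbance at 498 nm. CC50 is the concentration causing 50% death of noninfected cells.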

Enterovirus A71 [3] = experiment: Induction of stabilization of Human enterovirus 71 capsid protein assessed as increase in temperature for achieving equal staining of viral genome at 50 ug/ml by SYBR green fluorescent assay
In short: (§2)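 SYBR green I and II added at 3× with RNase inhibitor at 1 U/µL. Mixture heated 37–70 °C in 1 °C steps, 2 min each, then cooled to 36 °C for 2 min while fluorescence was read.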

Enterovirus A71 [4] = experiment: Antiviral activity against Enterovirus 71 infected in human RD cells after 24 to 36 hrs by MTS-based CPE reduction assay; assay type: functional, organism-based; conditions: Enterovirus A, RD; read-out: EC50
In short: (§3)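 RD cells given serial compound dilutions with EV71. Incubated at 37 °C for 24-36 h until full CPE in the virus control. Viability read by MTS/PMS at 498 nm. EC50 is the concentration giving 50% inhibition of virus-induced CPE. At least three independent experiments.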

[5] = Selectivity index, ratio of CC50 for human RD cells to EC50 for Enterovirus 71; assay type: toxicity, cell-based; conditions: read-out: Ratio CC50/EC50
In short: (§4)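 Selectivity index is CC50/EC50, both taken from MTS-based CPE reduction assays in the same cell line (Vero or RD).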

[6] = Cytotoxicity against african green monkey Vero cells assessed as reduction in cell viability after 24 to 36 hrs by MTS-based CPE reduction assay; conditions: chlorocebus sabaeus; in short: as §1
RD [7] = experiment: Inhibition of human enterovirus 71 capsid assessed as reduction in viral replication at early stages infected in human RD cells at 20 ug/ml; assay type: cell-based; conditions: Enterovirus A71
In short: (§5)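 Time-of-addition test in RD cells infected with EV71 at MOI 0.01. Compound was added at set times relative to infection (0.05 or 20 µg/mL).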

[8] = Selectivity index, ratio of CC50 for african green monkey Vero cells to EC50 for Enterovirus 71; assay type: toxicity, cell-based; conditions: read-out: Ratio CC50/EC50; in short: as §4
Coxsackievirus B4 = experiment: Antiviral activity against Human coxsackievirus B4 infected in african green monkey Vero cells by after 24 to 36 hrs MTS-based CPE reduction assay; assay type: functional, organism-based; conditions: Enterovirus B
In short: (§6)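 Vero cells infected with the coxsackievirus B serotype in the presence of serial compound dilutions. CPE reduction read by MTS/PMS absorbance at 498 nm after 24-36 h at 37 °C. EC50 is the concentration giving 50% CPE inhibition. Mean ± standard deviation of at least three independent experiments.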

Coxsackievirus B2 = experiment: Antiviral activity against Human coxsackievirus B2 infected in african green monkey Vero cells after 24 to 36 hrs by MTS-based CPE reduction assay; assay type: functional, organism-based; conditions: Enterovirus B; in short: as §6
Coxsackievirus B1 = experiment: Antiviral activity against Human coxsackievirus B1 infected in african green monkey Vero cells after 24 to 36 hrs by MTS-based CPE reduction assay; assay type: functional, organism-based; conditions: Enterovirus B; in short: as §6
Coxsackievirus B3 = experiment: Antiviral activity against Human coxsackievirus B3 infected in african green monkey Vero cells after 24 to 36 hrs by MTS-based CPE reduction assay; assay type: functional, organism-based; conditions: Enterovirus B; in short: as §6
Coxsackievirus B6 = experiment: Antiviral activity against Human coxsackievirus B6 infected in african green monkey Vero cells after 24 to 36 hrs by MTS-based CPE reduction assay; assay type: functional, organism-based; conditions: Enterovirus B; in short: as §6
Coxsackievirus B5 = experiment: Antiviral activity against Human coxsackievirus B5 infected in african green monkey Vero cells after 24 to 36 hrs by MTS-based CPE reduction assay; assay type: functional, organism-based; conditions: Enterovirus B; in short: as §6
Enterovirus A71 [9] = experiment: Antiviral activity against Human enterovirus 71 infected in human RD cells after 24 to 36 hrs; assay type: functional, organism-based; conditions: Enterovirus A; in short: as §3
Enterovirus A71 [10] = experiment: Antiviral activity against Human enterovirus 71 infected in human RD cells assessed as reduction in virus titer measured during single replication cycle by virus titer assay; assay type: functional, organism-based
In short: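 RD cells (5 × 10^4 per well) cultured at 37 °C, 5% CO2. Next day, treated with compound at 0.00042-33.3 µg/mL in 10% FBS, 0.5% DMSO. After 2 h, infected with EV71 at MOI 1. Supernatants serially diluted 10^-1 to 10^-8 onto fresh cells. CPE scored at 72 hpi; TCID50 calculated by Reed-Muench.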

RD [11] = experiment: Inhibition of human enterovirus 71 capsid assessed as reduction in viral replication at early stages infected in human RD cells at 0.05 ug/ml; assay type: cell-based; conditions: Enterovirus A71; in short: as §5
RD [12] = experiment: Cytotoxicity against human RD cells infected with human enterovirus 71 measured during a single replication cycle; assay type: cell-based
Enterovirus A71 [13] = experiment: Induction of stabilization of Human enterovirus 71 capsid protein assessed as increase in temperature for achieving equal staining of viral genome at 5 ug/ml by SYBR green fluorescent assay; in short: as §2

SMILES: Cc1cc(CCCCCCCOc2ccc(C3=NCCO3)cc2)on1 [DISOXARIL]
- EC50 (Enterovirus A71 [1]): 19.5 µM
- CC50 (RD [2]): 167 µM
- Activity (Enterovirus A71 [3]): Active
- EC50 (Enterovirus A71 [4]): 15.3 µM
- selectivity ratio [5]: 10.9
- CC50 [6]: 148 µM
- inhibition (RD [7]): Active
- selectivity ratio [8]: 7.6

SMILES: CN(C)c1ccc(C(=O)NNc2c(Br)cccc2Br)cc1
- EC50 (Enterovirus A71 [1]): 0.03 µM
- EC50 (Coxsackievirus B4): 0.34 µM
- CC50 (RD [2]): > 194 µM
- EC50 (Enterovirus A71 [4]): 0.07 µM
- selectivity ratio [5]: > 2930
- CC50 [6]: > 194 µM
- EC50 (Coxsackievirus B2): 0.0005 µM
- EC50 (Coxsackievirus B1): 0.005 µM
- selectivity ratio [8]: > 6460
- EC50 (Coxsackievirus B3): 0.03 µM
- EC50 (Coxsackievirus B6): 0.02 µM
- EC50 (Coxsackievirus B5): 0.06 µM

SMILES: CC(C)(C)c1ccc(C(=O)NNc2c(Br)cccc2Br)cc1
- EC50 (Enterovirus A71 [1]): 0.08 µM
- EC50 (Coxsackievirus B4): 6.52 µM
- CC50 (RD [2]): > 188 µM
- EC50 (Enterovirus A71 [4]): 0.29 µM
- selectivity ratio [5]: > 641
- CC50 [6]: > 188 µM
- EC50 (Coxsackievirus B2): 1.57 µM
- EC50 (Coxsackievirus B1): 2.61 µM
- selectivity ratio [8]: > 2350
- EC50 (Coxsackievirus B3): 0.87 µM
- EC50 (Coxsackievirus B6): 0.92 µM
- EC50 (Coxsackievirus B5): 0.98 µM

- EC50 (Enterovirus A71 [9]): 1.42 µM
SMILES: O=C(c1cccs1)N(Cc1ccc(Br)cc1)c1ccc(F)cc1

SMILES: CC(C)S(=O)(=O)n1c(N)nc2ccc(/C(=N/O)c3ccccc3)cc21 [ENVIROXIME]
- EC50 (Enterovirus A71 [1]): 0.15 µM
- EC50 (Coxsackievirus B4): > 186 µM
- CC50 (RD [2]): > 223 µM
- EC50 (Enterovirus A71 [4]): 0.24 µM
- selectivity ratio [5]: > 950
- CC50 [6]: > 223 µM
- EC50 (Coxsackievirus B2): 0.15 µM
- EC50 (Coxsackievirus B1): 0.75 µM
- selectivity ratio [8]: > 1490
- EC50 (Coxsackievirus B3): 2.48 µM
- EC50 (Coxsackievirus B6): 0.1 µM
- EC50 (Coxsackievirus B5): 0.12 µM

SMILES: CN(C)c1ccc(C(=O)NNc2c(Cl)cccc2Cl)cc1
- EC50 (Enterovirus A71 [1]): 0.02 µM
- EC50 (Coxsackievirus B4): 2.57 µM
- Activity (Enterovirus A71 [10]): Active
- CC50 (RD [2]): > 247 µM
- EC50 (Enterovirus A71 [4]): 0.03 µM
- selectivity ratio [5]: > 8230
- CC50 [6]: > 247 µM
- EC50 (Coxsackievirus B2): 0.0009 µM
- EC50 (Coxsackievirus B1): 0.0013 µM
- inhibition (RD [11]): Active
- selectivity ratio [8]: > 12300
- EC50 (Coxsackievirus B3): 0.95 µM
- Activity (RD [12]): Non-toxic
- EC50 (Coxsackievirus B6): 0.94 µM
- Activity (Enterovirus A71 [13]): Active
- EC50 (Coxsackievirus B5): 2.27 µM
